Measured values as given in article PMC4207122 (Cell biology and toxicology, 2013).
Read-outs that look alike come from different tables or passages of the source.

Columns and labels:
[1] = test system: LNCaP human prostate cancer cells; assay: Differential nuclear staining; type: cell-based
[2] = test system: 22Rv1 human prostate cancer cells; assay: Differential nuclear staining; type: cell-based
[3] = test system: YT NK-like (YT) cells; assay: Apoptosis/necrosis by annexin V-FITC and PI flow cytometry; type: cell-based; conditions: 18 h; for mode of cell death: KTZ 15 μM, CTZ 10 μM, complexes 20–60 μM
Method in brief: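 YT NK-like cells were exposed to test compounds for 18 h, then handled on ice, stained together with annexin V-FITC and PI, and analysed by flow cytometry with about 10,000 events per sample. Controls were 0.3% v/v DMSO solvent, 600 μM H2O2 and untreated cells. Annexin-positive cells (early plus late) were summed as apoptotic, and PI-only cells counted as necrotic. Values are the mean of three independent measurements with SD.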

[4] = Differential nuclear staining; type: cell-based; conditions: mouse, wild type mouse embryonic fibroblasts (MEFs)
[5] = test system: human cervical HeLa cancer cells; assay: Differential nuclear staining; type: cell-based; conditions: for CC50: Homo sapiens, 20 h
[6] = Differential nuclear staining; type: cell-based; conditions: human, MCF-10A non-transformed mammary epithelial cells
[7] = test system: Calf Thymus (CT) DNA; assay: Circular dichroism; type: binding; conditions: 20 h at 37 °C, pH 7.39 Tris/HCl buffer, up to ri 2.0 (molar ratio drug/DNA)
Method in brief: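 Test compound stocks (1.5 mM) were freshly made in water and added to freshly prepared CT DNA (60 μM) in 5 mM Tris/HCl, 50 mM NaClO4, pH 7.39, at drug/DNA molar ratios of 0.5–2.0. Samples were incubated 20 h at 37 °C. Spectra were recorded at 25 °C over 220–420 nm, blank-corrected with noise reduction, and expressed as […].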

[8] = test system: DU145 human prostate carcinoma cells; assay: Differential nuclear staining; type: cell-based
[9] = test system: YT NK-like lymphoblastic lymphoma cells; assay: Differential nuclear staining; type: cell-based
[10] = in vitro; type: cell-based; conditions: human
[11] = test system: all the cancer cells lines studied

| Compound | CC50 [1] [µM] | CC50 [2] [µM] | mode of cell death [3] | CC50 at 20 h [4] [µM] | CC50 [5] [µM] | CC50 at 20 h [6] [µM] | change of CD spectrum of CT DNA [7] | CC50 ([8]; Homo sapiens, DU-145, 20 h) [µM] | CC50 ([9]; 20 h) [µM] | CC50 ([1]; Homo sapiens, LNCaP, 20 h) [µM] | CC50 ([2]; Homo sapiens, 22Rv1, 20 h) [µM] | further results |
| --- | --- | --- | --- | --- | --- | --- | --- | --- | --- | --- | --- | --- |
| C[SH](C)(=O)[Ru-]([Cl])([Cl])([Cl])([Cl])[SH](C)(C)=O.[Na+] [Compound C1, Na[trans-RuCl4(DMSO)2]] | 46.5 | 114 |  |  |  |  |  |  |  |  |  |  |
| CC(=O)N1CCN(c2ccc(OCC3COC(Cn4ccnc4)(c4ccc(Cl)cc4Cl)O3)cc2)CC1 (centres unmarked) [KTZ, ketoconazole] |  |  | preferentially through apoptosis | 31.3 | 66.7 | 37 | no modifications | 28.6 | 4.9 | 27.9 | 24.2 |  |
| Clc1ccccc1C(c1ccccc1)(c1ccccc1)n1ccnc1 [CTZ, clotrimazole] |  |  | preferentially through apoptosis | 35.3 | 94.3 | 79.4 | no modifications | 43.6 | 16.7 | 15.4 | 19.2 | apoptosis induced relative to any of the Ru-CTZ complexes [3]: ≥ 3 fold; CC50 at 20 h [10]: 95.3 µM; Relative Activity (R.A.) ([5]; relative to KTZ (1-6) or CTZ (7-12)): 1; cytotoxicity against cancer cell lines (in words) [11]: moderate cytotoxicity; Relative Activity (R.A.) ([8]; DU145, relative to KTZ (1-6) or CTZ (7-12)): 1; Relative Activity (R.A.) ([9]; YT, relative to KTZ (1-6) or CTZ (7-12)): 1; Relative Activity (R.A.) ([1]; LNCaP, relative to KTZ (1-6) or CTZ (7-12)): 1; Relative Activity (R.A.) ([2]; 22Rv1, relative to KTZ (1-6) or CTZ (7-12)): 1 |
| Cc1ccc(C(C)C)cc1.Cc1ccc(C(C)C)cc1.[Cl][Ru][Cl].[Cl][Ru][Cl] [Compound C3, [Ru(p-cymene)Cl2]2] | 29 | 141 |  |  |  |  |  |  |  |  |  | CC50 [8]: 218 µM; CC50 [9]: 164 µM |
